# Screening results (PubChem BioAssay)
# GSIS activator: GLuc luminescence reporter in INS-1E cells, primary screen for activators of glucose-dependent secretion of insulin; AID 743287, 2014; 370,000 tested, 0.61% active; INS-1E GLuc reporter insulin secretion, 2-3 h; activation, % at 16.6 µM;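 active = lowest replicate activation of at least 40%, so every replicate reaches that level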
# dFosB activator: activators of delta FosB homodimer, primary screen, biochemical, fluorescence polarization, TAMRA-CDK5 oligo, single point. AID 493131, 2011. activation, % at 25 µM. 340,000 tested, 0.99% active. purified delta FosB; percent of positive-control signal above neutral wells;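 active = mean activation above about 17%, with every replicate also reaching it, limit read from the data, passing the limit was not always enough; inconclusive = only one of the two conditions met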
# Cneo AK release: Cryptococcus neoformans cell lysis inducers, primary screen, AK release luminescence, single concentration; lysis activity, % at 15 µM; C. neoformans lysis, adenylate kinase release luminescence, 4 h; normalised: neutral wells 0, clomiphene wells 100; 360,000 tested, 0.2% active;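 active = mean lysis activity across replicates of at least 80%, whatever share of replicates individually reach that level; inactive = mean lysis activity below 80%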
#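 Material: C. neoformans cells | Amount: Yeast cell density of 5 × 10^6 cells/mL | Medium: Fresh YPD growth medium | Dosing: Single dose | Times: Static 4 h at 37 °C with compound, 1 h detection | Detection: AK luminescence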
# CDK5 inh: inhibitors of human CDK5/p35 kinase, primary screen, biochemical, single concentration. Cyclin-dependent kinase 5 (Homo sapiens) + Cyclin-dependent kinase 5 activator 1 (Homo …. AID 488839, 2010. Recombinant CDK5/p35, ADP-Glo luminescence, 60 min. 330,000 tested, 0.01% active. inhibition, % at 10 µM;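 active = highest replicate inhibition of at least 50% and at least 75% of replicates reaching 50%; inconclusive = only one of the two criteria met; inactive = both criteria failed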
# Target sequence (Q00535 whole entry, looked up): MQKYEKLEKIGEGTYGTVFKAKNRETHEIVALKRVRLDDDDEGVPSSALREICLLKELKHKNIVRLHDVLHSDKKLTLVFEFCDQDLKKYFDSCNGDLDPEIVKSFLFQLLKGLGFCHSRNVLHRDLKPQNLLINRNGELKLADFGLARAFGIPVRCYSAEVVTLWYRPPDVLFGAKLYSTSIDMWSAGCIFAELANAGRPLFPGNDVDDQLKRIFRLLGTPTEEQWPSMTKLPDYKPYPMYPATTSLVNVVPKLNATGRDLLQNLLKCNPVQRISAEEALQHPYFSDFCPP
# Target sequence (Q15078 whole entry, looked up): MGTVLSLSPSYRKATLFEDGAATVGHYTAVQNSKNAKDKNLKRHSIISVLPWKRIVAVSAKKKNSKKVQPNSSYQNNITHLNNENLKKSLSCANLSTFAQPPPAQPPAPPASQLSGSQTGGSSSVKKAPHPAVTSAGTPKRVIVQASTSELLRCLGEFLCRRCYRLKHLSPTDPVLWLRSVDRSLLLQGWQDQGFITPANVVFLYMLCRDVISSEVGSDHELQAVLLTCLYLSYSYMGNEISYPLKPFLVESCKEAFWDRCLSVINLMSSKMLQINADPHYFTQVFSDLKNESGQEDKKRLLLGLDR
# Env fusion inh: inhibitors of HIV-1 Env-driven cell-cell fusion, primary screen, HeLa-JRFL effector, CEM21 target cells, luciferase | inhibition, % at 12.3 µM | 360,000 tested, 1.1% active;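 active = mean replicate inhibition score of at least 50 and every replicate individually at or above 50; inconclusive = only one of the two criteria met; inactive = mean below 50 and not all replicates reaching 50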
# PAX8 reporter: inhibitors of PAX8-driven TPO luciferase reporter, primary screen, RMG-I cells, single concentration; 360,000 tested, 1.2% active; inhibition, % at 12.6 µM; SteadyGlo, 24 h; AID 652154, 2013;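 active = mean replicate inhibition at least 60% with every replicate also reaching 60%; inconclusive = only one of the two criteria is met; inactive = mean below 60% and not all replicates reaching 60%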;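 note: luciferase light reporting Pax8 driven TPO promoter activity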
# Hits are given with their value; i = inactive; ? = inconclusive; nt = no result shown; [ ] = dose if it differs, or a comment. An excerpt weighted towards active compounds, which were near 2.9% of everything screened.
SMILES,GSIS activator,dFosB activator,Cneo AK release,CDK5 inh,Env fusion inh,PAX8 reporter
CO[C@@H]1CN(C)C(=O)c2ccc(NC(=O)Cc3ccccc3)cc2OC[C@H](C)N(C(C)=O)C[C@@H]1C,i,nt,i,nt,nt,nt
CC(=O)Nc1ccc(C(=O)OCC(=O)NC(=O)NCc2ccccc2)cc1,nt,nt,i,nt,71,i
C[C@H]1CN([C@@H](C)CO)C(=O)c2cc(NC(=O)C3CCCCC3)ccc2O[C@@H]1CN(C)Cc1ccncc1,i,nt,i,nt,55[16.7 µM],i
Cc1noc(C)c1S(=O)(=O)Nc1ccc2c(c1)C(=O)N([C@@H](C)CO)C[C@H](C)[C@@H](CN(C)C(=O)C1CCCCC1)OCCCC[C@H](C)O2,i,nt,i,nt,i,i
COC(=O)Cn1cnc2c(cnn2-c2ccccc2)c1=O,nt,i,nt,i,i,i
CC12CCC(=O)N1C(C(=O)Nc1cccc(S(=O)(=O)N3CCCCCC3)c1)CS2 (configuration not stated),i,i,i,i,nt,i
COc1cccc(-c2ccc([C@H]3[C@H](CO)N4C(=O)CN(C(=O)C5CCCC5)C[C@@H]34)cc2)c1,i,nt,nt,nt,i,i
COc1ccc(CN(C)C[C@H]2Oc3ccc(NC(=O)Cn4cnnn4)cc3C(=O)N([C@H](C)CO)C[C@H]2C)cc1,i,nt,i,nt,i,i
Cc1ccc(OCC(=O)NNC(=O)c2ccc(NC(=O)C3CC3)cc2)c(C)c1,i,34,i,i,i,i
C[C@@H]1CCCCO[C@@H](CN(C)C(=O)C2CCCCC2)[C@H](C)CN([C@H](C)CO)C(=O)c2cc(NC(=O)C3CCCCC3)ccc2O1,i,nt,i,nt,i,i
COc1ccc(CN(C)C[C@@H]2OCCCC[C@H](C)Oc3ccc(NS(=O)(=O)c4ccc(C)cc4)cc3C(=O)N([C@H](C)CO)C[C@H]2C)cc1,i,nt,i,nt,i,82
C[C@@H]1CN([C@@H](C)CO)C(=O)c2cccc(NC(=O)c3ccc(-c4nccs4)cc3)c2O[C@@H]1CN(C)Cc1ccc(C(F)(F)F)cc1,i,nt,i,nt,nt,nt
O=C1[C@H]2[C@@H](c3ccc(Cl)cc3)N3C(=O)N(c4cccc(Br)c4)C(=O)[C@@]3(Cc3ccc(Cl)cc3)[C@H]2C(=O)N1C1CCCCC1,i,?,i,i,82,i
Cc1c(CCOC(=O)C23CC4(C)CC(C)(CC(C)(C4)C2)C3)sc[n+]1CC(=O)c1ccccc1,i,i,nt,i,62,i
COCCNC(=O)C[C@@H]1C[C@H]2c3cc(N(C)C)ccc3O[C@H]2[C@H](CO)O1,i,nt,i,nt,i,i
COc1ccc([C@@H]2[C@@H]3C(=O)N(C(C)(C)C)C(=O)[C@@H]3[C@]3(Cc4ccccc4)C(=O)N(c4cccc(C)c4)C(=O)N23)cc1,i,i,i,i,i,i
COc1cccc(/C=C2/Sc3ccc(C(=O)NCCN4CCCC4)cc3NC2=O)c1,i,36,i,i,i,i
Cc1c(NC(=O)/C(C#N)=C/c2c(Oc3ccccc3)nc3ccccn3c2=O)c(=O)n(-c2ccccc2)n1C,45,i,nt,i,i,i
CC(C)[C@@H]1CC=CC[C@H](C)Oc2ccccc2C(=O)N(C)[C@@H](C(C)C)C(=O)N1 (mixture of isomers),i,nt,nt,nt,nt,nt
COc1ccc([C@@H]2[C@@H]3C(=O)N(C(C)(C)C)C(=O)[C@@H]3[C@]3(Cc4ccc(Cl)cc4)C(=O)N(c4cccc(F)c4)C(=O)N23)cc1,i,i,i,i,107,i
O=C(CSc1nnc(SCc2ccccc2)s1)N/N=C/c1ccc(Cl)cc1Cl,i,i,nt,i,i,i
C[C@@H]1CN([C@@H](C)CO)C(=O)Cc2cc(NC(=O)Nc3ccc(C(F)(F)F)cc3)ccc2O[C@@H]1CN(C)S(=O)(=O)c1ccc(Cl)cc1,i,i,i,i,i,96
O=C(O)CSc1nnc(Cc2ccccc2)n1-c1ccccc1,nt,i,i,i,i,i
C[C@H]1CCCCO[C@H](CN(C)Cc2ccc(Cl)c(Cl)c2)[C@@H](C)CN([C@@H](C)CO)C(=O)c2cc(NC(=O)CCC(F)(F)F)ccc2O1,i,nt,i,nt,78.7[16.7 µM],i
CCc1nc(SCC(=O)c2ccccc2)c2c(=O)n(C)c(=O)n(C)c2n1,41,i,nt,i,i,i
c1ccc2nc3c(nc2c1)c1ccccc1n3CCN1CCOCC1,72,i,nt,i,i,nt
CCOc1ccc(Nc2cc3n(c(=O)n2)CCc2cc(OC)c(OC)cc2-3)cc1,i,i,i,i,i,i
Cc1cccn2c(=O)c3cc(C(=O)NCC(C)C)sc3nc12,i,i,i,i,i,i
